These results are taken from ChEMBL document CHEMBL1128512, “Keto/enol epoxy steroids as HIV-1 Tat inhibitors: structure-activity relationships and pharmacophore localization” (J Med Chem, 1995).

Series [1] in a line: Therapeutic index, measured by whole cell assay. Particulars: read-out: Therapeutic index. A digest of the protocol:
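Ratio of cytotoxicity IC50 to HIV replication IC50 in H9 cells; cut-off of 3 counts as positive. Toxicity: uninfected H9 at 2×10^4 cells/well, 3-5 compound concentrations in quadruplicate, 5 days at 37 °C, 5% CO2, media and compound renewed day 3, viable cells counted by trypan blue exclusion. Antiviral IC50 from HIV-1 IIIB p24 ELISA at day 5.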

Series [2] relates to Human immunodeficiency virus 1. Nature of the series: Inhibition of HIV replication in H9 cells. In kind it is functional, organism-based. The conditions noted are these: Human immunodeficiency virus 1, H9. The procedure, abridged: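 H9 cells (RPMI 1640 + 10% IFCS) infected with HIV-1 IIIB at three virus concentrations (0.5 log10 dilutions; most dilute ~5-10 infectious units/well), seeded 2×10^4 cells/well. 3-5 compound concentrations, 0.5% DMSO final, quadruplicate, 5 days at 37 °C, 5% CO2; media and compound renewed day 3. Day-5 supernatant p24 ELISA; IC50 for ≥2 viral doses, 3-5 assays, mean of n.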

The subject of series [3] is SW480. The series can be described thus: The compound was tested for inhibition of HIV-1 replication in SW480 cells using HIV tat assay; Not active at 37 mM. In kind it is functional, cell-based, Homo sapiens. A digest of the protocol: (§1)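 SW480 colon carcinoma cells at 70-80% confluence, calcium phosphate co-transfected with HIV-1 LTR-CAT (pBennCAT) plus pSV2tat, total DNA adjusted with salmon sperm DNA. Compound (from DMSO stock diluted 100-fold in DMEM + 10% IFCS) added 5 h post-transfection, duplicate wells, 48 h at 37 °C. CAT activity read with [14C]chloramphenicol, 2 h. Selectivity check against SV40-promoter CAT. IC50 from logit dose-response curves, 3-5 experiments, 95% confidence limits.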

For series [4], the system named is SW480. The series can be described thus: The compound was tested for inhibition of HIV-1 replication in SW480 cells using HIV tat assay; Not active at 123 mM. In kind it is functional, cell-based, Homo sapiens. A digest of the protocol: as §1
In series [5] the test system is SW480. Nature of the series: The compound was tested for inhibition of HIV-1 replication in SW480 cells using HIV tat assay; Not active at 100 mM. In kind it is functional, cell-based, Homo sapiens. The procedure, abridged: as §1
In series [6] the test system is SW480. The series can be described thus: The compound was tested for inhibition of HIV-1 replication in SW480 cells using HIV tat assay; Not active at 80 mM. In kind it is functional, cell-based, Homo sapiens.
In series [7] the test system is SW480. The series can be described thus: The compound was tested for inhibition of HIV-1 replication in SW480 cells using HIV tat assay; Not active at […]. In kind it is functional, cell-based, Homo sapiens.
The test system of series [8] is SW480. The series can be described thus: The compound was tested for inhibition of HIV-1 replication in SW480 cells using HIV tat assay; Not active. In kind it is functional, cell-based, Homo sapiens.
Series [9] concerns SW480. Nature of the series: The compound was tested for inhibition of HIV-1 replication in SW480 cells using HIV tat assay; Not active at 90 mM. In kind it is functional, cell-based, Homo sapiens.
Series [10] has as its system SW480. Nature of the series: The compound was tested for inhibition of HIV-1 replication in SW480 cells using HIV tat assay; Not active at 32 mM. In kind it is functional, cell-based, Homo sapiens. The procedure, abridged:
as §1

Regarding `C[C@@]12CCCC[C@@]1(O)[C@@H](Cl)C(=O)C(C(N)=O)C2` (some centres not stated), in series [1], the selectivity ratio is 2. Further, half-maximal inhibition in [2] (IC50) required 9300 nM.
For `C[C@@]12CCCC[C@]13O[C@@H]3C(=O)C(C(N)=O)C2` (some centres not stated), the selectivity ratio in series [1] turned out to be 4.1. In series [2], the IC50 (usually the concentration needed to halve the response being measured) stood at 6400 nM.
The matching figures for `COc1ccc(NC(=O)C2CC(C)(C)C3OC3C2=O)cc1` (configuration not stated): 1.2 and 5200 nM.
In the case of `COc1ccc(NC(=O)C2CC(C)(C)C=CC2=O)cc1` (configuration not stated), the IC50 entry in the series on SW480 [3] is listed as “Not Active”.
Regarding `CC1(C)C=CC(=O)C(C(=O)Nc2ccccc2)C1` (configuration not stated), the IC50 result in the series with SW480 [4] was “Not Active”.
As for `C[C@@]12CCCCC1=CC(=O)C(C(=O)Nc1ccccc1)C2` (some centres not stated), the IC50 entry in the series on SW480 [5] was “Not Active”.
As to `C[C@@]12CCCC[C@]13O[C@@H]3C(=O)C(C(=O)Nc1ccccc1)C2` (some centres not stated), the selectivity ratio in series [1] was 3.8. Further, it took 2100 nM to reach half-maximal inhibition in series [2] (IC50).
Turning to `C[C@@]12CCCC[C@]13O[C@@H]3C(=O)C(C#N)C2` (some centres not stated), the selectivity ratio in series [1] came out at 3. In series [2], this compound returned an IC50 of 11000 nM.
As to `CC1(C)CC(C(=O)Nc2c(Cl)cccc2Cl)C(=O)C2OC21` (configuration not stated), the selectivity ratio in series [1] was 2.3. In [2], this compound showed an IC50 of 2700 nM.
For `COc1ccc(NC(=O)C2C[C@]3(C)CCCC[C@]34O[C@@H]4C2=O)cc1` (some centres not stated), in that order: 1.3 and 8500 nM.
Regarding `CC(=O)O[C@H]1CCC2C3CCC4=CC(=O)C(C(N)=O)C[C@]4(C)C3CC[C@@]21C` (some centres not stated), in the series on SW480 [6], the IC50 entry is listed as “Not Active”.
`C[C@]12CCC3C(CC[C@@]45O[C@@H]4C(=O)C(S(C)(=O)=O)C[C@]35C)C1CC[C@@H]2O` (some centres not stated): the selectivity ratio in series [1] was 3.9. In series [2], it took 1400 nM to reach half-maximal inhibition (IC50).
With `COC(=O)C1C[C@]2(C)[C@H]3CC[C@]4(C)[C@@H](O)CC[C@H]4[C@@H]3CC[C@]23O[C@@H]3C1=O` (some centres not stated), the selectivity ratio in [1] stood at 4.5. Moreover, the IC50 in series [2] worked out at 2400 nM.
The matching figures for `C[C@]12CC[C@H]3[C@@H](CC[C@@]45O[C@@H]4C(=O)C(C(N)=O)C[C@]35C)[C@@H]1CC[C@@H]2O` (some centres not stated): 6.5 and 1200 nM.
Consider `CC(=O)O[C@H]1CC[C@H]2[C@@H]3CCC4CC(=O)C(C(N)=O)C[C@]4(C)[C@H]3CC[C@]12C` (some centres not stated), for which the IC50 entry in the series with SW480 [6] is on record as “Not Active”.
Regarding `C[C@]12CC[C@H]3[C@@H](CC[C@@]45O[C@@H]4C(=O)C(S(=O)(=O)c4ccccc4)C[C@]35C)[C@@H]1CC[C@@H]2O` (some centres not stated), the selectivity ratio in [1] is 2.6. The compound further came in with an IC50 in series [2] of 1600 nM.
On to `C[C@]12CC[C@H]3[C@@H](CC[C@]45O[C@H]4C(=O)CC[C@]35C)[C@@H]1CC[C@@H]2O`, for which, in the series with SW480 [7], the IC50 result is on record as “Not Active”.
Regarding `COC(=O)C1C[C@]2(C)[C@H]3CC[C@]4(C)[C@@H](OC(C)=O)CC[C@H]4[C@@H]3CC[C@]23O[C@@H]3C1=O` (some centres not stated), the selectivity ratio in series [1] was 3.1. The same compound gave an IC50 in series [2] of 1400 nM.
On to `CC(=O)O[C@H]1CC[C@H]2[C@@H]3CC[C@@]45O[C@@H]4C(=O)C(C(N)=O)C[C@]5(C)[C@H]3CC[C@]12C` (some centres not stated), for which, in series [1], the selectivity ratio was found to be 1.6. For the same compound, the IC50 in series [2] is 2400 nM.
With `CC(=O)O[C@H]1CC[C@H]2[C@@H]3CC[C@@]45O[C@@H]4[C@@H](O)[C@@H](C(N)=O)C[C@]5(C)[C@H]3CC[C@]12C`, in the series on SW480 [6], the IC50 result is given as “Not Active”.
As for `CC(=O)O[C@H]1CC[C@H]2[C@@H]3CC[C@@]45O[C@@H]4C(=O)C(S(C)(=O)=O)C[C@]5(C)[C@H]3CC[C@]12C` (some centres not stated), the selectivity ratio in [1] came out at 4.3. The compound also registered an IC50 in series [2] of 300 nM.
Consider `C[C@]12CC[C@H]3[C@@H](CC[C@@]45O[C@@H]4[C@H](O)[C@H](C(N)=O)C[C@]35C)[C@@H]1CC[C@@H]2O`, for which the IC50 entry in the series with SW480 [8] was “Not Active”.
Consider `C[C@]12CC[C@H]3[C@@H](CCC4CC(=O)C(C(N)=O)C[C@@]43C)[C@@H]1CC[C@@H]2O` (some centres not stated), for which, in the series with SW480 [9], the IC50 result is reported as “Not Active”.
As to `CC(=O)O[C@H]1CC[C@H]2[C@@H]3CC[C@@]45O[C@@H]4[C@H](O)[C@H](C(N)=O)C[C@]5(C)[C@H]3CC[C@]12C`, the IC50 result in the series on SW480 [6] is “Not Active”.
Consider `C[C@]12CCCC[C@@]13O[C@H]3C(=O)C(C(N)=O)C2` (some centres not stated), for which the selectivity ratio in series [1] worked out at 2.6. This compound also registered an IC50 in series [2] of 10300 nM.
As to `C[C@@]12CCCC[C@@]1(O)[C@@H](Cl)C(=O)C(C(=O)Nc1ccccc1)C2` (some centres not stated), in series [1], the selectivity ratio was determined as 1.9. Further, inhibition in series [2] was half-maximal at 3300 nM (IC50).
Turning to `CC1(C)C=CC(=O)C(C(=O)Nc2c(Cl)cccc2Cl)C1` (configuration not stated), the IC50 entry in the series on SW480 [10] is recorded as “Not Active”.
Turning to `C[C@]12CC(C(N)=O)C(=O)C=C1CCC1C2CC[C@@]2(C)C1CC[C@@H]2O` (some centres not stated), in the series with SW480 [9], the IC50 entry is on record as “Not Active”.
For the compound `CC1(C)CC(C(=O)Nc2ccccc2)C(=O)C2OC21` (configuration not stated), the selectivity ratio in series [1] came out at 1.4. Besides, the IC50 in series [2] amounted to 4300 nM.
Consider `COc1ccc(NC(=O)C2C[C@]3(C)CCCC[C@@]3(O)[C@@H](Cl)C2=O)cc1` (some centres not stated), for which the selectivity ratio in series [1] came out at 4.2. For the same compound, in series [2], the IC50 stood at 3300 nM.
In the case of `C[C@]12CCCC[C@@]13O[C@H]3C(=O)C(C#N)C2` (some centres not stated), the selectivity ratio in [1] stood at 3.8. In addition, the IC50 in series [2] stood at 25900 nM.
As to `COc1ccc(NC(=O)C2C[C@]3(C)CCCCC3CC2=O)cc1` (some centres not stated), the IC50 result in the series on SW480 [5] is reported as “Not Active”.
Turning to `O=C1CN=C(c2ccc[nH]2)c2cc(Cl)ccc2N1`, half-maximal inhibition in series [2] (IC50) was put at 600 nM.
